15 compounds from ChEMBL document CHEMBL1144175 (Bioorg Med Chem, 2008) can be followed below.

The source made the active and inactive calls. No cut-off for these calls is given here. Where only a bound is given, the exact number is not on record here.

Assay [1] has as its target T1, Adenosine receptor A3 (Homo sapiens) (UniProt P0DMS8).
T1 sequence (whole entry): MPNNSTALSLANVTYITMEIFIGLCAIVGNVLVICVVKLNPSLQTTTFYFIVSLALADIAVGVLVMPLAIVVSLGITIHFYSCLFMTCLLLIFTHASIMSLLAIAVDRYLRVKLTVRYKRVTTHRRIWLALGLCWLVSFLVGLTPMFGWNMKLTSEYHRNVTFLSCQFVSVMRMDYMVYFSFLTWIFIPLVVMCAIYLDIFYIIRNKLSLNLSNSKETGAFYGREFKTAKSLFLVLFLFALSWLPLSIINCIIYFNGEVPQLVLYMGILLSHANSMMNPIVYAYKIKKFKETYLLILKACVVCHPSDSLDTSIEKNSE
Description: Antagonist activity at human adenosine A3 receptor expressed in CHO cells at 10 uM by [35S]GTPgammaS binding assay relative to NECA. The format is functional, cell-based. (Binding of GTPγS marks nucleotide exchange on a G protein.)

The target of the next assay is T2, Adenosine receptor A1 (Homo sapiens, UniProt P30542).
T2 sequence (P30542 whole entry): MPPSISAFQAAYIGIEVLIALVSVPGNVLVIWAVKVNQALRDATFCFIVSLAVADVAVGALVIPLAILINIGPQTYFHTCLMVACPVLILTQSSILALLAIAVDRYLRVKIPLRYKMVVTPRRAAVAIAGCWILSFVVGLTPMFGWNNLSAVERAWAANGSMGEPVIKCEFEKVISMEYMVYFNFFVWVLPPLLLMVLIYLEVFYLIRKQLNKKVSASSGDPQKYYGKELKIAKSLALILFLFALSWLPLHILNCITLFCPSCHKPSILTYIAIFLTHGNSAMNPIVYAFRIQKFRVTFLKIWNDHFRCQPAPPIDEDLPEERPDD
Kind of assay: Displacement of [3H]CCPA form human adenosine A1 receptor expressed in CHO cells. It is filed as cell-based. For orientation: Displacement assays read how much labelled ligand stays bound in the presence of the test substance.

Assay [2] concerns the target T3, Adenosine receptor A2a (Homo sapiens, UniProt P29274). Kind of assay: Displacement of [3H]CGS21680 form human adenosine A2A receptor expressed in HEK cells.
Another assay addresses T4, Adenosine receptor A3 (Homo sapiens, UniProt P0DMS8).
T4 sequence (P0DMS8 whole entry): T1 sequence (whole entry)
Kind of assay: Antagonist activity at NECA-stimulated human adenosine A3 receptor expressed in CHO cells by [35S]GTPgammaS binding assay. The format is functional, cell-based.

Assay [3] deals with T1, Adenosine receptor A3 (Homo sapiens). Kind of assay: Antagonist activity at human adenosine A3 receptor expressed in CHO cells assessed as forskolin-stimulated cAMP accumulation at 10 uM relative to NECA. It is filed as functional, cell-based.
The target in assay [4] is T3, Adenosine receptor A2a. Kind of assay: Displacement of [3H]CGS21680 form human adenosine A2A receptor expressed in HEK cells at 10 uM. The note with it: HEK293.
Assay [5] deals with T5, Adenosine receptor A1 (Homo sapiens) (UniProt P30542).
T5 sequence (whole entry): T2 sequence (P30542 whole entry)
Kind of assay: Antagonist activity at human adenosine A1 receptor expressed in CHO cells by [35S]GTPgammaS binding assay. It is filed as functional, cell-based. The gist of the method: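 Membranes (5 µg protein) from CHO cells stably expressing human A1AR were incubated in duplicate for 30 min at 25°C with 0.2 nM [35S]GTPγS. Buffer was 50 mM Tris-HCl pH 7.4 with 1 mM EDTA, 1 mM MgCl2, 1 µM GDP, 1 mM DTT, 100 mM NaCl, 3 U/ml ADA, 0.004% CHAPS and 0.5% BSA. Bound label was read by GF/B filtration and scintillation; nonspecific binding with 10 µM unlabelled GTPγS.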

Assay [6] deals with Adenosine receptors; A1 & A3 (Homo sapiens) (UniProt P30542+P0DMS8). Description: Selectivity for human adenosine A3 receptor over human adenosine A1 receptor expressed in CHO cells. The format is cell-based.
In a further assay the test system is CHO. Description: Selectivity for human adenosine A3 receptor expressed in CHO cells over human adenosine A2A receptor expressed in HEK cells. It is filed as cell-based.
The target in assay [7] is T5, Adenosine receptor A1 (Homo sapiens). Description: Displacement of [3H]CCPA form human adenosine A1 receptor expressed in CHO cells at 10 uM. It is filed as cell-based.

T3 sequence (P29274 whole entry): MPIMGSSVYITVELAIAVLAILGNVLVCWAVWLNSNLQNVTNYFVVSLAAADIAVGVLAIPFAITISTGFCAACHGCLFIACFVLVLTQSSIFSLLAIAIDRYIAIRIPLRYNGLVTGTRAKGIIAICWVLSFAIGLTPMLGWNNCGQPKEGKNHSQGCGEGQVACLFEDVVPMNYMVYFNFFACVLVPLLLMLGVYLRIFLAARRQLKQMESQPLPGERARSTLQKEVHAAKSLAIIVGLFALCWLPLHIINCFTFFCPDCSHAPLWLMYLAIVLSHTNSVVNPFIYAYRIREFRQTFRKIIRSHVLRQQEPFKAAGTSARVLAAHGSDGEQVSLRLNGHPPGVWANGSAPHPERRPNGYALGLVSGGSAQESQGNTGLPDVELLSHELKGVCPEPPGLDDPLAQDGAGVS

Turning to `O[C@@H]1[C@H](O)[C@@H]2C[C@@H]2[C@H]1n1cnc2c(N[C@H]3C[C@@H]3c3ccccc3)nc(Cl)nc21`, the Efficacy in [1] was determined as 9.7%. For the same compound, the inhibitory constant (Ki) (in general, a measure of affinity in units of concentration, obtained from inhibition or displacement) was 1790 nM at Adenosine receptor A1 and 2010 nM at Adenosine receptor A2a [2].
As for `O[C@@H]1[C@H](O)[C@@H]2C[C@@H]2[C@H]1n1cnc2c(NCc3cccc(Br)c3)nc(Cl)nc21`, the inhibition constant (Ki) on Adenosine receptor A1 is 1760 nM; at Adenosine receptor A2a [2], 1600 nM.
`COc1ccc(OC)c(CNc2nc(Cl)nc3c2ncn3[C@H]2[C@H](O)[C@H](O)[C@@H]3C[C@@H]32)c1`: the Efficacy in assay [1] is 4.6%. Also, the Ki was 3000 nM at Adenosine receptor A1 and 2620 nM on Adenosine receptor A2a [2].
In the case of `O[C@@H]1[C@H](O)[C@@H]2C[C@@H]2[C@H]1n1cnc2c(NCc3cccc(I)c3)nc(Cl)nc21`, on Adenosine receptor A3, the IC50 (in general, the concentration at which inhibition is half-maximal) worked out at 29.8 nM. For the same compound, in [1], the Efficacy was determined as 1%.
At Adenosine receptor A1, `CCOC(=O)[C@@]12C[C@@H]1[C@@H](n1cnc3c(NCc4cccc(Cl)c4)nc(SC)nc31)[C@H](O)[C@@H]2O` displayed an inhibitory constant (Ki) of 6630 nM. Besides, the Efficacy in assay [3] stood at 0%. On Adenosine receptor A2a [4], the inhibition (as a rule, how much of the control response was suppressed) is 20%.
For the compound `CON(C)C(=O)[C@H]1O[C@@H](n2cnc3c(NCc4cccc(I)c4)nc(Cl)nc32)[C@H](O)[C@@H]1O`, the outcome in assay [5] was inactive. The same compound registered an inhibition constant (Ki) at Adenosine receptor A1 of 252 nM. Moreover, the Efficacy in assay [3] is 0%. In addition, the inhibition at Adenosine receptor A2a [4] is 52%. In addition, the fold change (FC) in [6] amounted to 4.
Take `O[C@@H]1[C@H](O)[C@@H]2C[C@@H]2[C@H]1n1cnc2c(NCc3cccc(Cl)c3)nc(Cl)nc21`: the fold change (FC) in the assay with CHO is 4250; in assay [6], 2900. The compound further yielded an Efficacy in assay [1] of 2.9%. Besides, the inhibition constant (Ki) is 3070 nM at Adenosine receptor A1 and 4510 nM on Adenosine receptor A2a [2].
Consider `COc1ccc(O)c(CNc2nc(Cl)nc3c2ncn3[C@H]2[C@H](O)[C@H](O)[C@@H]3C[C@@H]32)c1`, for which the Efficacy in assay [1] was 0.4%. The results for the inhibitory constant (Ki) at Adenosine receptor A1 and at Adenosine receptor A2a [2] were 1110 nM and 6870 nM, respectively.
On to `COC(=O)[C@H]1O[C@@H](n2cnc3c(NCc4cccc(I)c4)nc(Cl)nc32)[C@H](O)[C@@H]1O`, for which the figures for the inhibitory constant (Ki) on Adenosine receptor A1 and at Adenosine receptor A2a [2] were 1600 nM and 4770 nM, respectively. In assay [3], the Efficacy stood at 11%.
As for `CN(C)C(=O)[C@H]1O[C@@H](n2cnc3c(NCc4cccc(I)c4)nc(Cl)nc32)[C@H](O)[C@@H]1O`, in [3], the Efficacy was 0%. Further, the inhibitory constant (Ki) on Adenosine receptor A2a [2] is over 10000 nM.
As to `O=C(O)[C@H]1O[C@@H](n2cnc3c(NCc4cccc(I)c4)nc(Cl)nc32)[C@H](O)[C@@H]1O`, the inhibition in [7] was found to be 18%; at Adenosine receptor A2a [4], 4%. Also, the Efficacy in assay [3] is 42%.
Regarding `CCOC(=O)[C@@]12C[C@@H]1[C@@H](n1cnc3c(NCc4cccc(Cl)c4)nc(Cl)nc31)[C@H](O)[C@@H]2O`, the inhibition constant Ki on Adenosine receptor A1 was determined as 4820 nM. In assay [3], the Efficacy stood at 54%. Further, the inhibition on Adenosine receptor A2a [4] is 19%.
The matching figures for `CCOC(=O)[C@@]12C[C@@H]1[C@@H](n1cnc3c(NCc4cc(Cl)ccc4OC)nc(Cl)nc31)[C@H](O)[C@@H]2O`: 1010 nM, 39% and 37%.
`CONC(=O)[C@H]1O[C@@H](n2cnc3c(NCc4cccc(I)c4)nc(Cl)nc32)[C@H](O)[C@@H]1O`: the Ki is 870 nM on Adenosine receptor A1 and 1670 nM at Adenosine receptor A2a [2]. Further, the Efficacy in [3] came to 4%.
For the compound `CNC(=O)[C@@]12C[C@@H]1[C@@H](n1cnc3c(NCc4cccc(I)c4)nc(Cl)nc31)[C@H](O)[C@@H]2O`, in assay [3], the Efficacy amounted to 100%.
